Screening results deposited in PubChem BioAssay by The Scripps Research Institute Molecular Screening Center.
Only some compounds are listed: those with a hit (about 1.3% of all), similar ones and a draw of the others.
RBBP9 inh – human RBBP9 hydrolase inhibition; O75884; AID 1515; inhibition, % at 7.94 µM; 0.2% of 220,000 active; recombinant RBBP9, FP-Rh probe fluorescence polarization;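 active means inhibition above the campaign mean of all tested compounds plus 3 SD, cut at about 14% in these data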
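Controls: DMSO-treated enzyme wells and wells lacking RBBP9 | Material: RBBP9 protein | Technique: Fluorescence polarization | Replication: Single well per compound, no replicates | Buffer or medium: Tris-NaCl-Pluronic buffer, pH 8.0 | Timing: 30 min compound preincubation, 45 min probe labeling, 25 °C | Read-out basis: Percent inhibition from mP, scaled between DMSO and no-protein wells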
PME-1 primary – PME-1 (human) inhibition; Q9Y570; 0.53% of 320,000 active; recombinant PME-1, FP-Rh probe fluorescence polarization; AID 2130; inhibition, % at 5.9 µM;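 active means inhibition above the campaign mean of all compounds plus 3 SD, cut at about 26% in these data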;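 further: competitive labeling of PME-1 active site by serine hydrolase directed probe; inhibitors block probe labeling so polarization falls and inhibition rises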
LYPLA2 counter – LYPLA2 (human) inhibition in PME1 counter-screen; O95372; recombinant LYPLA2, FP-Rh probe fluorescence polarization; inhibition, % at 5.9 µM; 0.38% of 320,000 active; AID 2177;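 active means inhibition above the screen-wide mean plus 3 SD, limit set per campaign, cut at about 26% in these data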
Target sequence (O95372 whole entry, looked up): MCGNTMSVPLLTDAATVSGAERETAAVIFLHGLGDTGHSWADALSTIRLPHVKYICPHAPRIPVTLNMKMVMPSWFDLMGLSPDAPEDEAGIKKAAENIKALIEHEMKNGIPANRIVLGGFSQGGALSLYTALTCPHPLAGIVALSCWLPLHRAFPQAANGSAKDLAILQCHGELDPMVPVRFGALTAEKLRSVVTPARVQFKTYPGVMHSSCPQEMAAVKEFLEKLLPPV
LYPLA1 counter – counter-screen for PME1 inhibitors: inhibitors of human LYPLA1; recombinant LYPLA1, FP-Rh probe fluorescence polarization; inhibition, % at 5.9 µM; 0.16% of 320,000 active; AID 2174;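 active means inhibition above the mean of all tested compounds plus 3 SD, set per campaign, cut at about 14% in these data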;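 further: inhibitors block serine hydrolase probe labeling of LYPLA1 so polarization falls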
Target sequence (O75608 whole entry, looked up): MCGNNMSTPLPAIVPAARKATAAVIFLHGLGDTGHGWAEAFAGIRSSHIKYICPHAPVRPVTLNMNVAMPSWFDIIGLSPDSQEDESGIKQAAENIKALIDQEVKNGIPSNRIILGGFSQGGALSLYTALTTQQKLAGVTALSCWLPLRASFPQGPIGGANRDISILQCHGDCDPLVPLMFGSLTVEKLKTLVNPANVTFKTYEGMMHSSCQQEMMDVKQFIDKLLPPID
PAD4 inh – PAD4 (human) enzyme inhibition; Q9UM07; recombinant PAD4, RCA probe fluorescence polarization; inhibition, % at 6.36 µM; 0.41% of 330,000 active; AID 485272;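 active means percent inhibition above a cutoff equal to the mean of all tested compounds plus 3 SD, cut at about 15% in these data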
Fam108B counter – Fam108B inhibition, counter-screen for RBBP9 inhibitors | recombinant Fam108B, FP-Rh probe fluorescence polarization | 0.33% of 300,000 active | inhibition, % at 9.51 µM;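 active means inhibition above the screen mean inhibition plus 3 SD, computed separately per campaign, cut at about 18% in these data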;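 further: inhibitors lower polarization as less probe binds the enzyme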
Fam108b confirm – Fam108b (mouse) hydrolase inhibition, confirmation assay; recombinant Fam108b, FP-Rh probe fluorescence polarization; 44% of 930 active; inhibition, % at 9.51 µM; shares compounds with Fam108B counter;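 active means inhibition above a limit from the primary screen, the mean over all compounds plus 3 SD, cut at about 19% in these data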;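 further: inhibitors free the probe so polarization falls as inhibition rises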
A number is an active result.

COc1ccc(N(C)S(=O)(=O)c2cccc(C(=O)OCC(=O)NCc3ccccc3OC)c2)cc1 was read as RBBP9 inh inactive, PME-1 primary inactive, LYPLA2 counter inactive, LYPLA1 counter inactive, PAD4 inh inactive and Fam108B counter inactive.
Screening Cc1ccc(NC(=O)C2CC(=O)N(Cc3ccccc3)C2)nc1 (stereo not drawn) returned PME-1 primary inactive, LYPLA2 counter inactive, LYPLA1 counter inactive, PAD4 inh inactive and Fam108B counter inactive.
For COc1cccc(Nc2nc(-c3cccc(N4C(=O)c5ccccc5C4=O)c3)cs2)c1 the results were RBBP9 inh inactive, PME-1 primary inactive, LYPLA2 counter inactive, LYPLA1 counter inactive, PAD4 inh inactive, Fam108B counter 31 and Fam108b confirm inactive.
`COc1cc(O)ccc1/C=N/NC(=O)c1ccc([N+](=O)[O-])cc1` gave RBBP9 inh inactive, PME-1 primary inactive, LYPLA2 counter inactive, LYPLA1 counter inactive, PAD4 inh inactive and Fam108B counter inactive.
O=c1[nH]c(-[n+]2ccc3ccccc3c2)c(/C=N/N=C(\[O-])c2ccccc2)s1 was read as PME-1 primary inactive, LYPLA2 counter inactive, LYPLA1 counter inactive, PAD4 inh inactive, Fam108B counter 18.3 and Fam108b confirm inactive.
`O=C(Nc1ccnc(-c2ccncc2)n1)C1CC1` gave RBBP9 inh inactive, PME-1 primary inactive, LYPLA2 counter inactive, LYPLA1 counter inactive, PAD4 inh inactive and Fam108B counter inactive.
`COc1ccc(OC)c(Nc2nc(-c3sc(NC(=O)c4ccccc4)nc3C)cs2)c1` gave RBBP9 inh inactive, PME-1 primary inactive, LYPLA2 counter inactive, LYPLA1 counter inactive, PAD4 inh inactive, Fam108B counter 19 and Fam108b confirm inactive.
For COc1cc(OC)c2cc(C(=O)N/N=C/c3ccccc3O)[nH]c2c1 the results were PME-1 primary 31.7, LYPLA2 counter inactive, LYPLA1 counter inactive, PAD4 inh inactive, Fam108B counter 28.9 and Fam108b confirm inactive.
`COc1ccc(S(=O)(=O)Cc2ccc(C(=O)NCc3ccccc3OC)o2)cc1` gave PME-1 primary inactive, LYPLA2 counter inactive, LYPLA1 counter inactive, PAD4 inh inactive and Fam108B counter inactive.
For Cc1c(C(=O)NCCCN2CCOCC2)oc2c1C1(CCC2)SCCS1 the results were RBBP9 inh inactive, PME-1 primary inactive, LYPLA2 counter inactive, LYPLA1 counter inactive, PAD4 inh inactive and Fam108B counter inactive.
`Cc1ccc(Nc2nc(-c3sc(NC(=O)c4ccc([N+](=O)[O-])cc4)nc3C)cs2)cc1` gave RBBP9 inh inactive, PME-1 primary inactive, LYPLA2 counter inactive, LYPLA1 counter inactive, PAD4 inh inactive, Fam108B counter 22.3 and Fam108b confirm inactive.
`O=C(Cn1nc(C(=O)O)c2ccccc2c1=O)Nc1cccc(S(=O)(=O)N2CCCCC2)c1` gave PAD4 inh inactive.
Screening O=C(Nc1cccc(-c2csc(Nc3ccc(Cl)cc3)n2)c1)c1ccccc1 returned PME-1 primary inactive, LYPLA2 counter inactive, LYPLA1 counter inactive, PAD4 inh inactive, Fam108B counter 24.1 and Fam108b confirm 19.6.
Screening COc1ccc(-c2[nH]c(-c3cc(OC)c4c(c3)OCO4)nc2-c2ccccc2)cc1 returned RBBP9 inh inactive, PME-1 primary inactive, LYPLA2 counter inactive, LYPLA1 counter inactive, PAD4 inh inactive, Fam108B counter 19.5 and Fam108b confirm inactive.
COC(=O)c1cc(C)cc(=O)o1 was read as RBBP9 inh inactive, PME-1 primary inactive, LYPLA2 counter inactive, LYPLA1 counter inactive, PAD4 inh inactive and Fam108B counter inactive.
Cn1cc([N+](=O)[O-])c(C(=O)N2CCN(Cc3ccc4c(c3)OCO4)CC2)n1 was read as PME-1 primary inactive, LYPLA2 counter inactive, LYPLA1 counter inactive, PAD4 inh inactive and Fam108B counter inactive.
Screening COC(=O)c1cc(C(=O)OCC(=O)N2CCCCC2)cc([N+](=O)[O-])c1 returned PAD4 inh inactive.
